The record followed here is ChEMBL document CHEMBL3596099, “Strong positive cooperativity in binding to the A3T3 repeat by Hoechst 33258 derivatives attaching the quinoline units at the end of a branched linker” (Bioorg Med Chem, 2015).

Activity calls are given as the source filed them. The rule behind the calls is not given here.

Holding throughout (assay type): nucleic-acid assay
Experiment [1] relates to Nucleic Acid. Put plainly: Binding affinity to A3T3 repeat containing DNA5(3) (unknown origin) at 5 uM by UV-vis spectroscopy. A digest of the protocol:
(§1)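 UV–vis spectra of 5 μM ligand with or without DNA5(3), in 3.0 mM HEPES, 3.0 mM NaCl, pH 7.0, 25 °C. Samples are stirred 7 h at room temperature before measurement. Band shifts and % absorbance change are recorded for the Hoechst and quinoline regions.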

Experiment [2] concerns Nucleic Acid. Put plainly: Binding affinity to A3T3 repeat containing DNA5(3) (unknown origin) assessed as cooperativity with DNA at 10 nM by fluorescence titration based McGhee-von Hippel analysis. A digest of the protocol: (§2)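 Ligand at 10 nM in 3.0 mM HEPES, 3.0 mM NaCl, pH 7.0 is stirred 4 h at room temperature in a quartz cell. DNA is added in aliquots, 0–0.8 μM (0–4 μM in A3T3), with 1 h stirring after each addition. Fluorescence is read with 363 nm excitation at 25 °C and ΔF is plotted against A3T3 concentration. Data are fitted to a two-mode (high/low affinity) model. McGhee–von Hippel analysis then gives n, K and ω.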

The subject of experiment [3] is Nucleic Acid. Put plainly: Binding affinity to A3T3 repeat containing DNA5(3) (unknown origin) assessed as Hoechst region-induced shift to longer wavelength (372.5 to 384.5 nm) with increase in intensity at 5 uM by UV-vis spectroscopy. A digest of the protocol:
as §1

Experiment [4] concerns Nucleic Acid. Briefly: Binding affinity to A3T3 repeat containing DNA1 (unknown origin) at 10 uM by CD spectroscopy. The gist of the method: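 CD spectrum of DNA1 (5 μM in A3T3) recorded alone and with ligand at 10 μM (2 equiv relative to A3T3).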
The test system of experiment [5] is Nucleic Acid. Put plainly: Binding affinity to A3T3 repeat containing DNA5(3) (unknown origin) assessed as association constant for changes at 327 nm at 0 to 4 uM by CD spectroscopy.
The test system of experiment [6] is Nucleic Acid. Briefly: Binding affinity to A3T3 repeat containing DNA5(3) (unknown origin) at 0 to 4 uM by CD spectroscopy.
The test system of experiment [7] is Nucleic Acid. Put plainly: Binding affinity to A3T3 repeat not-containing DNA0 (unknown origin) assessed as increase in fluorescence intensity at 10 nM by fluorescence titration method. A digest of the protocol:
as §2

Experiment [8] concerns Nucleic Acid. Briefly: Binding affinity to A3T3 repeat containing DNA5(3) (unknown origin) assessed as quinoline region-induced shift to shorter wavelength (328.5 to 326.5 nm) with % increase in intensity at 5 uM by UV-vis spectroscopy. A digest of the protocol:
as §1

Experiment [9] concerns Nucleic Acid. Put plainly: Binding affinity to A3T3 repeat containing DNA5(3) (unknown origin) assessed as association constant for changes at 275 nm at 0 to 4 uM by CD spectroscopy.

Take `CN1CCN(c2cc(C(=O)NCCN(CCC(=O)NCCOCCOCCNC(=O)COc3ccc4ncccc4c3Br)CCC(=O)NCCOCCOCCNC(=O)COc3ccc4ncccc4c3Br)c3nc(-c4ccc5nc(-c6ccc(O)cc6)[nH]c5c4)[nH]c3c2)CC1`: in experiment [1], the result was inactive. `CN1CCN(c2cc(C(=O)NCCN(CCC(=O)NCCOCCOCCNC(=O)COc3cccnc3)CCC(=O)NCCOCCOCCNC(=O)COc3cccnc3)c3nc(-c4ccc5nc(-c6ccc(O)cc6)[nH]c5c4)[nH]c3c2)CC1`: in experiment [2], the result was inactive.

As to `CN1CCN(c2cc(C(=O)NCCN(CCC(=O)NCCOCCOCC(=O)NCCOCCOCCNC(=O)COc3ccc4ncccc4c3)CCC(=O)NCCOCCOCC(=O)NCCOCCOCCNC(=O)COc3ccc4ncccc4c3)c3nc(-c4ccc5nc(-c6ccc(O)cc6)[nH]c5c4)[nH]c3c2)CC1`, the result in experiment [2] was inactive. For `CN1CCN(c2cc(C(=O)NCCN(CCC(=O)NCCOCCOCCNC(=O)COc3ccc4nccnc4c3)CCC(=O)NCCOCCOCCNC(=O)COc3ccc4nccnc4c3)c3nc(-c4ccc5nc(-c6ccc(O)cc6)[nH]c5c4)[nH]c3c2)CC1`, the outcome in experiment [2] was inactive.

Regarding `CN1CCN(c2cc(C(=O)NCCN(CCC(=O)NCCNC(=O)COc3ccc4ncccc4c3)CCC(=O)NCCNC(=O)COc3ccc4ncccc4c3)c3nc(-c4ccc5nc(-c6ccc(O)cc6)[nH]c5c4)[nH]c3c2)CC1`, the result in [2] was inactive.

Turning to `CN1CCN(c2cc(C(=O)NCCN(CCC(=O)NCCOCCOCCNC(=O)COc3ccc4ccccc4n3)CCC(=O)NCCOCCOCCNC(=O)COc3ccc4ccccc4n3)c3nc(-c4ccc5nc(-c6ccc(O)cc6)[nH]c5c4)[nH]c3c2)CC1`, in [2], the outcome was inactive. Take `CN1CCN(c2cc(C(=O)NCCN(CCC(=O)NCCOCCOCCNC(=O)COc3ccc4ncccc4c3)CCC(=O)NCCOCCOCCNC(=O)COc3ccc4ncccc4c3)c3nc(-c4ccc5nc(-c6ccc(O)cc6)[nH]c5c4)[nH]c3c2)CC1`: the Activity turned out to be 50% in [3] and 43% in [8]. The outcome in experiment [4] and in [7] was inactive. Further, the K in experiment [5] stood at 3.9 ×10⁵ /M; in [9], 6.5 ×10⁶ /M. In addition, the outcome in experiment [1], in experiment [6] and in [2] was Active. For the compound `CN1CCN(c2cc(C(=O)NCCN(CCC(=O)NCCOCCOCCNC(=O)COc3ccc4ccccc4c3)CCC(=O)NCCOCCOCCNC(=O)COc3ccc4ccccc4c3)c3nc(-c4ccc5nc(-c6ccc(O)cc6)[nH]c5c4)[nH]c3c2)CC1`, the outcome in experiment [2] was Active. As for `CN1CCN(c2cc(C(=O)NCCN(CCC(=O)NCCOCCOCCNC(=O)COc3ccc4cnccc4c3)CCC(=O)NCCOCCOCCNC(=O)COc3ccc4cnccc4c3)c3nc(-c4ccc5nc(-c6ccc(O)cc6)[nH]c5c4)[nH]c3c2)CC1`, in [2], the outcome was Active.
